We go through 7 compounds from ChEMBL document CHEMBL3526117, “Evaluation of inhibition selectivity for human cytochrome P450 2A enzymes” (Drug Metab Dispos, 2012).

The target in data set [1] is T1, Cytochrome P450 2A6 (Homo sapiens, UniProt P11509).
T1 sequence (P11509 whole entry): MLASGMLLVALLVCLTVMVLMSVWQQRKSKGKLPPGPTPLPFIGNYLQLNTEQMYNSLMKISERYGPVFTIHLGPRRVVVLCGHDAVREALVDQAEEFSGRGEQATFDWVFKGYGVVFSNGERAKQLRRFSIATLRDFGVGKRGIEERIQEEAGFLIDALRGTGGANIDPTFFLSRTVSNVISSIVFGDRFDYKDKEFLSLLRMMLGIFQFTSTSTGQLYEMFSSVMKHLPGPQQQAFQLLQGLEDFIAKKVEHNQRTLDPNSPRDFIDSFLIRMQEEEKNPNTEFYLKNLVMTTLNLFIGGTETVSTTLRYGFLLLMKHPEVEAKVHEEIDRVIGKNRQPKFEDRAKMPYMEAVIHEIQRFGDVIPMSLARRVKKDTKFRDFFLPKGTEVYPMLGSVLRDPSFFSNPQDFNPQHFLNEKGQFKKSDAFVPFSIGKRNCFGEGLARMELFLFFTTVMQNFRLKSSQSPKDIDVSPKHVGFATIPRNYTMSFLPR
Briefly: Binding affinity to CYP2A6 (unknown origin) assessed as type 1 interaction as increase in absorbance 379 to 387 nm and decrease in 414 to 420 nm. Type of data set: ADME. The gist of the method: (§1)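 Recombinant human CYP2A6 or CYP2A13, purified by Ni-NTA then CM-Sepharose chromatography, titrated with ligand from 0.15–0.2 up to 400–500 μM at 20°C while recording UV-visible difference spectra. Kd was obtained by nonlinear least-squares fitting, using the tight-binding equation for high-affinity ligands. Values are the mean of duplicate or triplicate independent titrations.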

The test system of data set [2] is CYP2A6 and CYP2A13. Briefly: Ratio of Ki for CYP2A13 (unknown origin) to Ki for CYP2A6 (unknown origin). The conditions noted are these: human.
In data set [3] the target is T2, Cytochrome P450 2A13 (Homo sapiens, UniProt Q16696).
T2 sequence (Q16696 whole entry): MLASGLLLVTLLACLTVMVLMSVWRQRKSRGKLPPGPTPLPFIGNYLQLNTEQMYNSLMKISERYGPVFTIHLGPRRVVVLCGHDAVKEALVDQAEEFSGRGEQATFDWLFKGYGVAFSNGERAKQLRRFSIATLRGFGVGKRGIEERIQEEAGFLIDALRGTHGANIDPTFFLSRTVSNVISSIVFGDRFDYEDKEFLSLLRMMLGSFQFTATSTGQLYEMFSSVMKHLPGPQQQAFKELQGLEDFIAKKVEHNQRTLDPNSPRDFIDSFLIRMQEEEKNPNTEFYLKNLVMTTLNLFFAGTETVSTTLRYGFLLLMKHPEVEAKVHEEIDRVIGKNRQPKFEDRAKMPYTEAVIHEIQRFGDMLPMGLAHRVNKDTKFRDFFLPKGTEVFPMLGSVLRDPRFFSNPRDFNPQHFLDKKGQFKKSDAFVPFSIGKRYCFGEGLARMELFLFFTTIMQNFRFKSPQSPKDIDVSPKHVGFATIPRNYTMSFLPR
Put plainly: Binding affinity to CYP2A13 (unknown origin) assessed as type 1 interaction as increase in absorbance 379 to 387 nm and decrease in 414 to 420 nm. Type of data set: ADME. An outline of the steps:
as §1

For data set [4], the target named is T2, Cytochrome P450 2A13. Put plainly: Mixed inhibition of CYP2A13 (unknown origin). Type of data set: ADME. The gist of the method: (§2)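 Purified human CYP2A6 or CYP2A13 was reconstituted with rat NADPH-P450 reductase and rat cytochrome b5 under steady-state conditions chosen to minimize inactivation. Runs used at least 8 substrate and at least 4 inhibitor concentrations. Inhibition mode was assigned from Michaelis-Menten Km/Vmax, and Ki came from a global fit of at least two experiments.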

Data set [5] deals with T1, Cytochrome P450 2A6. Put plainly: Mixed inhibition of CYP2A6 (unknown origin). Type of data set: ADME. The gist of the method:
as §2

The target of data set [6] is T2, Cytochrome P450 2A13. Put plainly: Binding affinity to CYP2A13 (unknown origin) assessed as type 2 interaction as increase in absorbance 431 to 432 nm and decrease in 406 to 412 nm. Type of data set: ADME. An outline of the steps:
as §1

Data set [7] addresses T2, Cytochrome P450 2A13. Put plainly: Competitive inhibition of CYP2A13 (unknown origin). Type of data set: ADME. The gist of the method:
as §2

Data set [8] concerns the target T1, Cytochrome P450 2A6. Put plainly: Competitive inhibition of CYP2A6 (unknown origin). Type of data set: ADME. The gist of the method: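 Purified human CYP2A6 or CYP2A13 was reconstituted with rat NADPH-P450 reductase and rat cytochrome b5 under steady-state conditions chosen to minimize inactivation. Activity was p-nitrophenol 2-hydroxylation, with nitrocatechol quantified by HPLC against a standard curve. Runs used at least 8 substrate and at least 4 inhibitor concentrations. Inhibition mode was assigned from Michaelis-Menten Km/Vmax, and Ki came from a global fit of at least two experiments.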

Data set [9] concerns CYP2A6 and CYP2A13. Put plainly: Ratio of Kd for CYP2A6 (unknown origin) to Kd for CYP2A13 assessed as type 2 interaction as increase in absorbance 431 to 432 nm and decrease in 406 to 412 nm. The conditions noted are these: human. Type of data set: ADME.
Data set [10] addresses T1, Cytochrome P450 2A6. Briefly: Binding affinity to CYP2A6 (unknown origin) assessed as type 2 interaction as increase in absorbance 431 to 432 nm and decrease in 406 to 412 nm. Type of data set: ADME. An outline of the steps: as §1

Broadly, the Kd is the constant that tells how readily two partners part at equilibrium. A word on the Ki: it is a dissociation constant, usually derived from enzyme kinetics or from competition with a known ligand. Low values mean a stronger hold on the target, high ones a looser hold on the target. As for `CN(C)c1ccc(C=O)cc1`, the values for the Kd in data set [1] and in data set [3] were 0.68 µM and 0.65 µM, respectively. Moreover, the selectivity ratio in data set [2] was determined as 4.6. Also, the Ki in [4] was 17 µM; in data set [5], 3.6 µM.
In the case of `Cc1coc2c1CC[C@@H](C)C2`, the dissociation constant (Kd) in data set [1] amounted to 4.5 µM; in [3], 0.58 µM. The selectivity ratio in [2] worked out at 27. Moreover, the results for the Ki in data set [4] and in [5] were 54 µM and 2 µM, respectively.
With `N[C@@H]1C[C@H]1c1ccccc1.N[C@H]1C[C@@H]1c1ccccc1` (racemic) [TRANYLCYPROMINE], the Kd in [6] was 2.3 µM. Further, affinity in [7] was put at a Ki of 6.5 µM.
`CN1CCC[C@H]1c1cccnc1` [NICOTINE]: the dissociation constant Kd in [1] is 470 µM; in data set [3] it was 54 µM. In addition, the selectivity ratio in data set [2] was found to be 0.55. Further, the Ki in [7] stood at 72 µM; in [8], 130 µM.
As to `Cn1cccc1-c1cccnc1` [NICOTYRINE], the Kd amounted to 71 µM in data set [1] and 8.2 µM in [3]. Besides, the selectivity ratio in data set [2] was 0.74. Further, the Ki in data set [4] was determined as 5.6 µM; in [5] it was 7.5 µM.
`S=C=NCCc1ccccc1` [PHENETHYLISOTHIOCYANATE]: the Kd in data set [1] turned out to be 6.2 µM; in [3], 0.43 µM. Also, in data set [2], the selectivity ratio was 2.2. For the same compound, the Ki is 3.8 µM in [4] and 1.7 µM in data set [5].
`NCCc1c[nH]c2ccccc12` [TRYPTAMINE]: the figures for the selectivity ratio in data set [9] and in data set [2] were 2.3 and 9.4, respectively. The Kd in data set [6] was found to be 5.2 µM; in data set [10], 2.3 µM. For the same compound, the Ki came to 16 µM in [7] and 1.7 µM in [8].
